The source of these data is article PMC7984436 (Clinical Pharmacology in Drug Development, 2020).

“Also recorded” adds a separate entry of the source. Where two headings read alike, the source gives them in different places.

The subject of data set [1] is CYP3A. The settings on record: oral contraceptives that are substrates of CYP3A; cited from earlier work.
For data set [2] the following is noted: cited from earlier work; for elimination half-life: background statement for the sampling period, no reference given.
Data set [3] is classed as in vivo, human. The settings on record: for Tmax: median (minimum through maximum); for Cmax: n = 22, mean ± SD; for t1/2: mean ± SD.
Data set [4] can be described thus: Safety monitoring in the phase 1 study. Format: in vivo, human. The settings on record: healthy subjects. The procedure, abridged: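 Healthy adults aged 18-55 took part in a single-centre, open-label, two-period, single-sequence study with 24-day on-site confinement. Period 1 gave a single oral 150 mg extended-release CYP2B6 probe substrate dose after at least a 10-hour fast. Period 2 repeated that dose on day 12 of 16 days of oral test compound. Throughout, safety checks covered adverse events, physical exams, vital signs, ECG, haematology, chemistry and urinalysis.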

A further data set relates to JAK1. The settings on record: less potent against JAK2, JAK3, and tyrosine kinase; cited from earlier work.
The conditions of data set [5]: cited from earlier work.
For data set [6] the following is noted: cited from earlier work. This is another data set of the same source.
Data set [7] concerns CYP1A2, CYP2C9, CYP2C19, or CYP2D6. To be noted: chronic dosing of upadacitinib 30 mg once daily, healthy volunteers; cited from earlier work.
The subject of data set [8] is CYP enzymes (CYP1A2, CYP2B6, CYP2C8, CYP2C9, CYP2C19, CYP2D6, and CYP3A4). To be noted: at clinically relevant concentrations, cited from earlier work.
Another data set concerns CYP2B6 mRNA. To be noted: in vitro, at concentrations higher than clinically relevant; cited from earlier work.
The subject of a further data set is CYP2B6. Nature of the data set: In vivo effect of upadacitinib on CYP2B6. The arrangement: species or system human.
Data set [9] concerns CYP3A. The settings on record: cited from earlier work.
Where [10] appears, read: Study period 2, day 12: upadacitinib 30 mg once daily + bupropion 150 mg.
Where [11] appears, read: with multiple doses of rifampin (broad CYP inducer).
Setting [12] is: with the strong CYP3A inhibitor ketoconazole.
Where [13] appears, read: Period 1, day 1: bupropion 150-mg single dose.
Where [14] appears, read: Period 2, day 12: upadacitinib 30 mg once daily + bupropion 150-mg single dose.
Where [15] appears, read: Study period 1, day 1: bupropion 150 mg alone.
The mark [16] stands for this setting: with upadacitinib relative to bupropion alone.
[17] abbreviates: with upadacitinib 30 mg once daily.

Consider `C#C[C@]1(O)CC[C@H]2[C@@H]3CCC4=CC(=O)CC[C@@H]4[C@H]3CC[C@@]21CC` [levonorgestrel], for which the “impact of upadacitinib on exposure” value with CYP3A [1] is “no impact”.
With `CC(NC(C)(C)C)C(=O)c1cccc(Cl)c1` (stereo not shown) [Bupropion, bupropion], in [2], the elimination half-life result is “approximately 20 hours”. Further, the Tmax in data set [3] (setting [10]) is on record as 5.0 (3.0‐8.0) h. In [3] (human, plasma, oral, 150 mg), this compound returned an AUC(0-inf) of 859 ng·h/mL and an exposure AUC(0-t) of 869 ± 271 ng·h/mL. The compound further displayed a Cmax in data set [3] (human, plasma, oral, 150 mg, Cmax, Study period 1, day 1: bupropion 150 mg alone, plasma) of 83.5 ± 26.2 ng/mL.
With `CC[C@@H]1CN(C(=O)NCC(F)(F)F)C[C@@H]1c1cnc2cnc3[nH]ccc3n12` [upadacitinib], in data set [4] (n = 22), the “discontinuation because of adverse events” value is recorded as “no subject discontinued because of AEs”. Also, in data set [4] (n = 22, upadacitinib 30 mg once daily and bupropion 150 mg), the “severity of the majority of treatment-emergent adverse events” value is listed as “mild in severity”. Further, the JAK1 inhibition entry with JAK1 was “potently inhibits”. Moreover, in data set [5] (setting [11]), the “decrease in upadacitinib AUC” value is on record as about 60% and the “decrease in upadacitinib Cmax” value is “approximately 50%”. Besides, in data set [5] (setting [12]), the “increase in upadacitinib AUC” value is 75% and the “increase in upadacitinib Cmax” value is listed as 70%. Further, the “dose eliminated unchanged in urine” value in data set [6] was “approximately 20%”. The “effects on CYP1A2, CYP2C9, CYP2C19, or CYP2D6 activity” value in [7] is recorded as “no relevant effects”. For the same compound, the “inhibition or induction of the activity of CYP enzymes” value in data set [8] is given as “did not inhibit or induce”. The “inhibitor or inducer of drug-metabolizing enzymes, including CYP2B6” value in [8] (in vitro) is given as “not an inhibitor or inducer”. In addition, the “CYP2B6 mRNA expression” value in the data set on CYP2B6 mRNA is “increase in CYP2B6 mRNA expression”. Further, the “effect on bupropion exposures (Cmax or AUC)” value in the data set with CYP2B6 (bupropion on day 12 of 16-day upadacitinib 30 mg once daily regimen) is listed as “no relevant effect”. For the same compound, the “effect on pharmacokinetics of substrates metabolized by CYP2B6” value in the data set with CYP2B6 (upadacitinib 30 mg once daily, multiple doses) is on record as “no relevant effect; also recorded: lack of relevant effect”.
In the case of `C[C@H]1NC(C)(C)CO[C@]1(O)c1cccc(Cl)c1` [Hydroxybupropion, hydroxybupropion], the elimination half-life result in data set [2] is reported as “approximately 20 hours”. Further, in [2] (inter- and intrasubject variability), the “range of variability in hydroxybupropion exposures” value is listed as 20% to 50%. Further, in [3] (setting [13]), the “Hydroxybupropion-to-bupropion metabolic ratio, AUCinf, central value, reference” value amounted to 16.9; the “Hydroxybupropion-to-bupropion metabolic ratio, AUCt, central value, reference” value was found to be 16.5; the “Hydroxybupropion-to-bupropion metabolic ratio, Cmax, central value, reference” value is given as 3.83. Also, in data set [3] (setting [14]), the “Hydroxybupropion-to-bupropion metabolic ratio, AUCinf, central value, test” value came out at 13.2; the “Hydroxybupropion-to-bupropion metabolic ratio, AUCt, central value, test” value is reported as 13.1; the “Hydroxybupropion-to-bupropion metabolic ratio, Cmax, central value, test” value stood at 3.45. Also, in data set [3] (setting [15]), the t1/2 came out at 25.1 ± 6.8 h and the Tmax was 10.0 (5.0‐24.0) h. In addition, in [3] (Study period 1, day 1: bupropion 150 mg alone, plasma), the Cmax was found to be 336 ± 150 ng/mL. Moreover, in data set [3] (setting [10]), the t1/2 worked out at 23.9 ± 5.6 h and the Tmax is recorded as 10.0 (6.0‐24.0) h. In addition, the Cmax in [3] (Study period 2, day 12: upadacitinib 30 mg once daily + bupropion 150 mg, plasma) is listed as 264 ± 121 ng/mL. In addition, in [3] (with upadacitinib 30 mg once daily relative to bupropion alone), the “AUCt ratio of central values, point estimate” value is recorded as 0.726. Also, the “exposures (AUCinf) lower when administered with upadacitinib” value in data set [3] (with upadacitinib 30 mg once daily versus bupropion alone) is 28%. Also, in data set [3] (setting [16]), the “Hydroxybupropion-to-bupropion metabolic ratio, AUCinf, ratio of central values, point estimate” value was 0.780; the “Hydroxybupropion-to-bupropion metabolic ratio, AUCt, ratio of central values, point estimate” value is given as 0.790; the “Hydroxybupropion-to-bupropion metabolic ratio, Cmax, ratio of central values, point estimate” value was 0.902.
As for `Cc1ncc2n1-c1ccc(Cl)cc1C(c1ccccc1F)=NC2` [midazolam], in the data set with CYP3A [9] (chronic dosing of upadacitinib 30 mg once daily, healthy volunteers), the “decrease in exposures of midazolam” value was 26%. For the same compound, in the data set with CYP3A [9] (setting [17]), the “decrease in midazolam AUC” value is reported as 26% and the “decrease in midazolam Cmax” value was 26%.
For the compound `C#C[C@]1(O)CC[C@H]2[C@@H]3CCc4cc(O)ccc4[C@H]3CC[C@@]21C` [ethinylestradiol], the “impact of upadacitinib on exposure” value in the data set with CYP3A [1] is recorded as “no impact”.
